# Non-standard residues stand in square brackets, D forms with d. Residues, ends and D or L forms follow the SMILES beside them. ξ: configuration not given here. *: point of attachment. Sta = CC(C)C[C@H](N)[C@@H](O)CC(=O)O; NMeH = CN[C@@H](Cc1c[nH]cn1)C(=O)O; NHCH2(2-pyridyl) = c1ccc(CN*)nc1; NMeF = CN[C@@H](Cc1ccccc1)C(=O)O; αMeF = C[C@](N)(Cc1ccccc1)C(=O)O; ξαMeF = CC(N)(Cc1ccccc1)C(=O)O; Boc = CC(C)(C)OC(=O)*
# Molecular target: T1, Cathepsin D (Bos taurus, UniProt P80209)
# T1 sequence (P80209 whole entry): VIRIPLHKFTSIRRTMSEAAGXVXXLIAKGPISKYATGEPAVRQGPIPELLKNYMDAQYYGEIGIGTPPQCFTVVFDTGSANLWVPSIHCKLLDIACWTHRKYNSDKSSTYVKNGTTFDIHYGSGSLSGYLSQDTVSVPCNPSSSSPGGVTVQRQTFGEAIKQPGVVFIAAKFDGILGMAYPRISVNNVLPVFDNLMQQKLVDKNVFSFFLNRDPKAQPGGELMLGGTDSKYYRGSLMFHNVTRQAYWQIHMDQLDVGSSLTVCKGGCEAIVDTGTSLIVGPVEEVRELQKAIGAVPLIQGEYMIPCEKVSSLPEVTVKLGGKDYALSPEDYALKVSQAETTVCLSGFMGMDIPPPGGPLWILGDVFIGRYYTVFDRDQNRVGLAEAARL
# Assay: Inhibition of bovine cathepsin D
row,SMILES,IC50 [nM]
1,CC[C@H](C)[C@H](NC(=O)[C@@H](C[C@H](O)[C@H](CC(C)C)NC(=O)[C@H](Cc1c[nH]cn1)N(C)C(=O)[C@H](Cc1ccccc1)NC(=O)[C@@H]1CCCN1C(=O)OC(C)(C)C)C(C)C)C(=O)NCc1ccccn1,6300

# Molecular target: Pepsin A (Sus scrofa, UniProt P00791)
# Sequence (P00791 whole entry): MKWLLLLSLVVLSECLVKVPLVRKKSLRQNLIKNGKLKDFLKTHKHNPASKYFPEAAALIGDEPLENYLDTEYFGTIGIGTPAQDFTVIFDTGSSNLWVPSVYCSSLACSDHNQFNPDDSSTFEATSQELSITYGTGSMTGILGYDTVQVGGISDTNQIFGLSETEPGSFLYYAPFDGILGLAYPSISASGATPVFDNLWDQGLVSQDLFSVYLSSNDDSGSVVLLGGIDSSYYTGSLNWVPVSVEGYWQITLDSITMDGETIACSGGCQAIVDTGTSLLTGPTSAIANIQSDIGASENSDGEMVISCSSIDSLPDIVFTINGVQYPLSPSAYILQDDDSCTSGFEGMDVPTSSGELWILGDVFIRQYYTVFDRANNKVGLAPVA
# Assay: Inhibition of porcine pepsin
# Outline: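 Porcine pepsin with porcine hemoglobin substrate in 0.02 M KCl-HCl buffer pH 2, with compounds dissolved in buffer. Incubation 25 min at 37 °C, then perchloric acid added and acid-soluble fraction absorbance read at 280 nm.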
row,SMILES,IC50 [nM]
1,CC[C@H](C)[C@H](NC(=O)[C@@H](C[C@H](O)[C@H](CC(C)C)NC(=O)[C@H](Cc1c[nH]cn1)N(C)C(=O)[C@H](Cc1ccccc1)NC(=O)[C@@H]1CCCN1C(=O)OC(C)(C)C)C(C)C)C(=O)NCc1ccccn1,6800

# Molecular target: T2, Renin (Homo sapiens, UniProt P00797)
# T2 sequence (P00797 whole entry): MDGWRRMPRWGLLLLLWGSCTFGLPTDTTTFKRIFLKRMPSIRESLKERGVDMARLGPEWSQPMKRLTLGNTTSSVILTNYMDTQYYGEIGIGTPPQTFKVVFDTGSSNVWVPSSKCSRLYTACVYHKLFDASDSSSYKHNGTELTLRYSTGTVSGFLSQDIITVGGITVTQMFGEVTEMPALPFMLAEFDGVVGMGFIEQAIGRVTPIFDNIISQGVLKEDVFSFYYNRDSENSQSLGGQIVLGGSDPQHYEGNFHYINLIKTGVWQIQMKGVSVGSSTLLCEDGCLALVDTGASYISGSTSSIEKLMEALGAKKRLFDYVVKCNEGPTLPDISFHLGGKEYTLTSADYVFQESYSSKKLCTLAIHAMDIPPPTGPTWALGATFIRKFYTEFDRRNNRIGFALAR
# Assay: Inhibition of human plasma renin
# Format: cell-free
# Outline: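 Lyophilized human plasma with 0.1% EDTA as renin source. Plasma is combined with phenylmethylsulfonyl fluoride, maleate buffer pH 6.0 and inhibitor in 1% Tween 80/water, then incubated 90 min at 37 °C. Angiotensin I measured by radioimmunoassay. Percent inhibition taken vs control tubes; IC50 estimated graphically from 3–4 concentrations on a semilog plot.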
row,SMILES,IC50 [nM]
1,CC[C@H](C)[C@H](NC(=O)[C@@H](NC[C@H](CC(C)C)NC(=O)[C@H](Cc1c[nH]cn1)N(C)C(=O)[C@H](Cc1ccccc1)NC(=O)[C@@H]1CCCN1C(=O)OC(C)(C)C)C(C)C)C(=O)NCc1ccccn1,68
2,CC[C@H](C)[C@H](NC(=O)[C@@H](NC[C@H](CC(C)C)NC(=O)[C@H](Cc1c[nH]cn1)N(C)C(=O)[C@H](Cc1ccccc1)NC(=O)OC(C)(C)C)C(C)C)C(=O)NCc1ccccn1,450
3,CC[C@H](C)[C@H](NC(=O)[C@@H](C[C@H](O)[C@H](CC(C)C)NC(=O)[C@H](Cc1c[nH]cn1)N(C)C(=O)[C@H](Cc1ccccc1)NC(=O)OC(C)(C)C)C(C)C)C(=O)NCc1ccccn1,0.65
4,CCC(C)C(NC(=O)CC(O)C(CC(C)C)NC(=O)C(Cc1cnc[nH]1)N(C)C(=O)C(Cc1ccccc1)NC(=O)OC(C)(C)C)C(=O)NCc1ccccn1 (stereo not drawn),120
5,CC[C@H](C)[C@H](NC(=O)C[C@H](O)[C@H](CC(C)C)NC(=O)[C@H](Cc1ccccc1)NC(=O)[C@H](Cc1ccccc1)NC(=O)OC(C)(C)C)C(=O)NCc1ccccn1 (Boc-FF[Sta]I-{NHCH2(2-pyridyl)}),24
6,CC[C@H](C)[C@H](NC(=O)C[C@H](O)[C@H](CC(C)C)NC(=O)[C@H](Cc1ccccc1)N(C)C(=O)[C@H](Cc1ccccc1)NC(=O)OC(C)(C)C)C(=O)NCc1ccccn1 (Boc-F[NMeF][Sta]I-{NHCH2(2-pyridyl)}),100
7,CC[C@H](C)[C@H](NC(=O)C[C@H](O)[C@H](CC(C)C)NC(=O)[C@](C)(Cc1ccccc1)NC(=O)[C@H](Cc1ccccc1)NC(=O)OC(C)(C)C)C(=O)NCc1ccccn1 (Boc-F[αMeF][Sta]I-{NHCH2(2-pyridyl)}),> 10000
8,CC[C@H](C)[C@H](NC(=O)C[C@H](O)[C@H](CC(C)C)NC(=O)[C@H](Cc1c[nH]cn1)N(C)C(=O)[C@H](Cc1ccccc1)NC(=O)[C@@H]1CCCN1C(=O)OC(C)(C)C)C(=O)NCc1ccccn1 (Boc-PF[NMeH][Sta]I-{NHCH2(2-pyridyl)}),190
9,CC[C@H](C)[C@H](NC(=O)C[C@H](O)[C@H](CC(C)C)NC(=O)[C@H](Cc1ccccc1)NC(=O)[C@H](Cc1ccccc1)N(C)C(=O)OC(C)(C)C)C(=O)NCc1ccccn1 (Boc-[NMeF]F[Sta]I-{NHCH2(2-pyridyl)}),340
10,CC[C@H](C)[C@H](NC(=O)C[C@H](O)[C@H](CC(C)C)NC(=O)[C@H](Cc1c[nH]cn1)NC(=O)[C@H](Cc1ccccc1)N(C)C(=O)OC(C)(C)C)C(=O)NCc1ccccn1 (Boc-[NMeF]H[Sta]I-{NHCH2(2-pyridyl)}),720
11,CC[C@H](C)[C@H](NC(=O)C[C@H](O)[C@H](CC(C)C)NC(=O)[C@H](Cc1ccccc1)NC(=O)C(C)(Cc1ccccc1)NC(=O)OC(C)(C)C)C(=O)NCc1ccccn1 (stereo partly drawn) (Boc-[ξαMeF]F[Sta]I-{NHCH2(2-pyridyl)}),6800
